# How the values were obtained:
# [1] = molecular target: SRSF protein kinase 3 (Homo sapiens) (UniProt Q9UPE1); experiment: Inhibition of wild-type human partial length SRPK3 (P41 to P567 residues) expressed in Escherichia coli BL21 assessed as residual activity at 1000 nM after 30 mins by Kinomescan method relative to control
# [2] = molecular target: Serine/threonine-protein kinase DCLK2 (Homo sapiens) (UniProt Q8N568); experiment: Inhibition of wild-type human partial length DCAMKL2 (K273 to V664 residues) expressed in Escherichia coli BL21 assessed as residual activity at 1000 nM after 30 mins by Kinomescan method relative to control
# Serine/threonine-protein kinase DCLK2 (Homo sapiens), sequence (Q8N568 whole entry, the tested form may be a part): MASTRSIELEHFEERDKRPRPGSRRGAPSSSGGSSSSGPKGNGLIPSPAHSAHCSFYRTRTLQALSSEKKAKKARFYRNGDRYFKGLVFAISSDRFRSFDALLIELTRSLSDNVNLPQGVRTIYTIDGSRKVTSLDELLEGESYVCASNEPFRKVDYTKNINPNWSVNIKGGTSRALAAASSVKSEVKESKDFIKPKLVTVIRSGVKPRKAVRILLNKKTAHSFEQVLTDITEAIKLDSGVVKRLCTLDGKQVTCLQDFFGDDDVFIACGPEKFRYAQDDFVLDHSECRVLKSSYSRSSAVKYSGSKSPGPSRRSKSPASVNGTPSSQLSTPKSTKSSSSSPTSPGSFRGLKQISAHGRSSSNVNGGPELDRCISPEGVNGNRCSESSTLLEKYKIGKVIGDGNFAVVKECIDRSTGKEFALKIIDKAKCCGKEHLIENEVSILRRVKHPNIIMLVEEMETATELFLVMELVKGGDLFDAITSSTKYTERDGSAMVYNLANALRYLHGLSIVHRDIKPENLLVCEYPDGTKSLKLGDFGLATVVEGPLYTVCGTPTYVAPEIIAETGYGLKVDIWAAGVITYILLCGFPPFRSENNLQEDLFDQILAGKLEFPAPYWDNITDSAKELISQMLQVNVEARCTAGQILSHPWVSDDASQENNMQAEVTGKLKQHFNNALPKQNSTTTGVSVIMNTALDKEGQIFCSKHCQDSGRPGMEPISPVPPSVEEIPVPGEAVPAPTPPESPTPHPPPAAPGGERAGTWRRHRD
# [3] = tested on: Serine/threonine-protein kinase B-raf (Homo sapiens), P15056 [V600E]; experiment: Inhibition of human partial length BRAF V600E mutant (S429 to E741 residues) expressed in HEK293 cells assessed as residual activity at 1000 nM after 30 mins by Kinomescan method relative to control; format: cell-based
# Serine/threonine-protein kinase B-raf (Homo sapiens), P15056 [V600E], sequence (P15056 whole entry V600E, the tested form may be a part): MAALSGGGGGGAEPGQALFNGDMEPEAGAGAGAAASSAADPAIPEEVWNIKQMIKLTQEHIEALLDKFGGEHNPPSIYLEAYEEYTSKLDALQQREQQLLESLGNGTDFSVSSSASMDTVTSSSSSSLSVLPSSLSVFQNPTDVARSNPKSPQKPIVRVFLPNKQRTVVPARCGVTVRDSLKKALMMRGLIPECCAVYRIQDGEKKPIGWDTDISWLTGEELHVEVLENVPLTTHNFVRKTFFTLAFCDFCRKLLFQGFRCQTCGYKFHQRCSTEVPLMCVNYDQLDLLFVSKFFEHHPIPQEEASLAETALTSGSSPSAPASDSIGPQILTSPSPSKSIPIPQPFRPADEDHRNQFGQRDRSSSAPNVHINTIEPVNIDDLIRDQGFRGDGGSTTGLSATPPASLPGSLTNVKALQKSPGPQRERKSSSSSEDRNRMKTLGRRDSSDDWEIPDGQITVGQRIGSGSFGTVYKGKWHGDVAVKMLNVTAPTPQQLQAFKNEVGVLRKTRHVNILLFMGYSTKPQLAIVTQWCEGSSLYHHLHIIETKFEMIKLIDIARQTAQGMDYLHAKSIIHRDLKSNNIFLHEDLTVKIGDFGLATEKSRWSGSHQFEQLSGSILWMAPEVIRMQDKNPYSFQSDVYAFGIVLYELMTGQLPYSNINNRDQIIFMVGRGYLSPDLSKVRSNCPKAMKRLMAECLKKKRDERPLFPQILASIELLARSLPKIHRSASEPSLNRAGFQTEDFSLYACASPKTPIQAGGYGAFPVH
# In short: (§1)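 KINOMEscan binding panel of 456 kinases, with the test compound at a single concentration of 1 µM. Read-out is Percent Control.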
# [4] = tested on: Receptor-type tyrosine-protein kinase FLT3 (Homo sapiens), P36888 [N841I]; experiment: Inhibition of human partial length FLT3 N841I mutant (V592 to Y969 residues) expressed in Escherichia coli BL21 assessed as residual activity at 1000 nM after 30 mins by Kinomescan method relative to control; in short: as §1
# SRSF protein kinase 3 (Homo sapiens), sequence (Q9UPE1 whole entry, the tested form may be a part): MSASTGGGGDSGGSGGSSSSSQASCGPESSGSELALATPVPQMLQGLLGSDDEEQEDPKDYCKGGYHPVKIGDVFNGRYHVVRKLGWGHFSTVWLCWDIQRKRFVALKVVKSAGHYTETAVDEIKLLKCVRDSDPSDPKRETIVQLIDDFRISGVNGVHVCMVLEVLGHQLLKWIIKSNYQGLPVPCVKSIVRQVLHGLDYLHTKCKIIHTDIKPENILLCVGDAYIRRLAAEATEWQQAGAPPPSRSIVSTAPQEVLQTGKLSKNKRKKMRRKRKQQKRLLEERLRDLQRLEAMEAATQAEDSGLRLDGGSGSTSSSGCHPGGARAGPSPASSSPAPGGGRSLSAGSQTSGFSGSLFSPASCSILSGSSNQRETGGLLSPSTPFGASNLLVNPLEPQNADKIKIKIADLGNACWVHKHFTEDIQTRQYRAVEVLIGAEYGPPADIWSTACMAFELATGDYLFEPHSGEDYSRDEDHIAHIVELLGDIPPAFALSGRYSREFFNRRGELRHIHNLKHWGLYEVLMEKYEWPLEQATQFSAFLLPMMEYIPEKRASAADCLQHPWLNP
structure (smiles),measurement,setting,value
COc1cc(OC)c(Cl)c(N2Cc3cnc(Nc4ccc(F)cc4)nc3N(C3CCN(C(=O)/C=C/CN(C)C)CC3)C2=O)c1Cl,Activity,[1],86%
same,Activity,[2],73%
same,Activity,[3],83%
same,Activity,[4],88%
